The source of these data is PMC11378895 (Asian Journal of Pharmaceutical Sciences, 2024).

In one experiment the target is T1, LRG1 (Homo sapiens, UniProt P02750).
T1 sequence (P02750 36-347): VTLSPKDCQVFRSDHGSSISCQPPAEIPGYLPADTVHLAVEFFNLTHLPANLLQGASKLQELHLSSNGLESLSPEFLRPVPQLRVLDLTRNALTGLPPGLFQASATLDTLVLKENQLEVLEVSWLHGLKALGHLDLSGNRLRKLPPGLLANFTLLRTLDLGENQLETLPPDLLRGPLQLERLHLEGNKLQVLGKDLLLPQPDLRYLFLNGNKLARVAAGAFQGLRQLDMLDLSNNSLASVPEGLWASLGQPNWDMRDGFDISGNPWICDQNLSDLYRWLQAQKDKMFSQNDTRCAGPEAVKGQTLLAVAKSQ
Nature of the experiment: LRG1 degradation in HK-2 cells. In kind it is cell-based. As to conditions: various concentrations, Western blot (Fig. S9). Summed up: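 HK-2 cells were seeded at 3 × 10^5 cells per well. After adherence, they were serum-starved 6 h, then treated with test compound at varying concentrations for 12 h. Harvested protein went to Western blot, with LRG1 normalised to GAPDH as internal control.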

For another experiment, the system named is HK-2 cells. Kind of experiment: Cellular uptake by flow cytometry and confocal microscopy. In kind it is cell-based, human. As to conditions: 10 µM, 1-h and 4-h incubation, flow cytometry, n = 3. The method, boiled down: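 HK-2 cells in DMEM with 10% FBS at 37 °C and 5% CO2, seeded at 3 × 10^5 cells per well. After adherence, they got medium with 10 µM Cy5-labelled test peptide or control peptide, some with TGF-β, for 1 h or 4 h. Flow cytometry quantified uptake (n = 3). For confocal imaging, the same treatment was followed by fixation and Hoechst 33342 nuclear stain.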

Where no end group is shown, it is not given here.

On to `Nc1cccc2c1CN(C1CCC(=O)NC1=O)C2=O` (centres unmarked) [lenalidomide, Lenalidomide], for which, at LRG1, the “LRG1 degradation by the constituents (control degradation experiments)” value is “none of these treatments led to LRG1 degradation”.

For the molecule “ET-Cy5: ET peptide labeled with cyanine dye Cy5 (ESYSAKHRIMLT; also: Cy5 label, position not given here)”, in the experiment on HK-2 cells, the “uptake by HK-2 cells compared with control peptide” value is given as “markedly enhanced than MP-Cy5”.
